# Bioassay records (PubChem)
# MEKK2 mut-MEK5 = signal of MEK5 binding to mutant human MEKK2 PB1 domain; 0.35% of 290,000 active; AID 1530; bead flow cytometry, Alexa488-MEK5 binding to MEKK2 mutant; percent response, % at 10 µM; in the data active = percent response above about 24%, passing the limit was not always enough
# ABCG2 block = inhibitors of human ABCG2 transporter, ABCB1 counter-screen; inhibition, % at 6.6 µM; Q9UNQ0; IgMXP3 cells, JC-1 efflux, flow cytometry; 0.1% of 190,000 active;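 active = inhibition above 80%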;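 also: 0% = DMSO and 100% = nicardipine control wells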
#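 Test system: ABCG2 IgMXP3 and barcoded ABCB1 CCRF-Adr cell mix; Schedule: cells with compound and JC-1, 10 min at 25 °C, rotating, no wash; Technique: flow cytometry of retained JC-1 fluorescence; Measure: % inhibition of efflux relative to nicardipine and DMSO; Controls: nicardipine high and DMSO low controls.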
# WT yeast gro inh = growth inhibition of WT yeast, mitochondrial fusion screen | 2.1% of 190,000 active | inhibition, % at 10 µM | AID 1362 | mitochondrial fusion phenotypic screen, WT strain; in the data active = inhibition above about 58%; tested in S. cerevisiae
# ABCB1 block = inhibitors of human ABCB1 transporter, ABCG2 counter-screen; P08183; CCRF-Adr cells, JC-1 efflux, flow cytometry; inhibition, % at 6.6 µM; 0.067% of 190,000 active; AID 1326; in the data active = inhibition above about 40%;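 also: 0% = vehicle and 100% = reference inhibitor; higher value means more JC-1 retained so stronger ABCB1 efflux block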
# MEKK3 PB1 HTS = MEKK3-MEK5 PB1 interaction, increase or decrease; AID 1529; Q99759; 1.4% of 290,000 active; bead-based flow cytometry, Alexa488-MEK5 binding to MEKK3; actives lie on both sides; 0 = blocked by unlabeled MEK5, 100 = vehicle; binding response (% of control), % at 10 µM;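 active = binding response more than 3 SD above or below the average of its plate-row segment, actives on both sides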;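 also: Alexa488 bead fluorescence after subtracting the streptavidin-only scavenger bead signal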
# Target sequence (Q99759 whole entry, looked up): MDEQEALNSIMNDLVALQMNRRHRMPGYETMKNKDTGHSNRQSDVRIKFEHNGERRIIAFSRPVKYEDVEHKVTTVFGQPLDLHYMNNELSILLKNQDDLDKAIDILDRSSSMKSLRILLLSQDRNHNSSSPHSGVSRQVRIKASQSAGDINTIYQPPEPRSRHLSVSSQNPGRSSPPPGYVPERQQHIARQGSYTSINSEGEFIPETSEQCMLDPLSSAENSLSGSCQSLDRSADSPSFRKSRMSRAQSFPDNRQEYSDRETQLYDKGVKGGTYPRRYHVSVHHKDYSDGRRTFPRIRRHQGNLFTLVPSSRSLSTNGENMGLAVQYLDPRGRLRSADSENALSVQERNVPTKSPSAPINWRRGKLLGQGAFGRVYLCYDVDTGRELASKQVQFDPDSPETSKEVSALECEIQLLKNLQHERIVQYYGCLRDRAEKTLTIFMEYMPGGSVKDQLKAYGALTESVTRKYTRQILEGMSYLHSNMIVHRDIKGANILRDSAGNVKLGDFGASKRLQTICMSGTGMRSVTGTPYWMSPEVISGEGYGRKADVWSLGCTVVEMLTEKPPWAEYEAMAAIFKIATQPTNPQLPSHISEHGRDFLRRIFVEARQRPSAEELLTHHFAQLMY
# MEKK2 WT-MEK5 = raises or lowers MEK5 binding to wildtype human MEKK2 PB1 domain. Q9Y2U5. bead flow cytometry, Alexa488-MEK5 binding to MEKK2 WT; actives lie on both sides. binding response (% of control), % at 10 µM. 1.1% of 290,000 active. AID 1531; in the data active = binding response below about 67% or above about 130%
# An asterisk follows results filed as active; · = no result given; + = active, no number. The list is not random: actives were taken first. Their share in the collection is about 3.5%.
SMILES,MEKK2 mut-MEK5,ABCG2 block,WT yeast gro inh,ABCB1 block,MEKK3 PB1 HTS,MEKK2 WT-MEK5
O=C(c1cnc(-c2ccccc2)s1)c1ccc(Cl)cc1Cl,4,2,64*,0,100,101
CCOC(=O)C1C(=O)C=C(c2ccc(C)cc2)CC1c1ccccc1 (configuration not stated),2,3,40,0,118,105
C(=N\Nc1nc2ccccc2[nH]1)/c1ccccn1,-3,5,67*,0,111,101
CN(CCC(=O)Nc1ccc(Cl)cc1)Cc1ccccc1,5,·,·,·,103,110
CC1CCCc2sc3nc(NCc4ccco4)n4ncnc4c3c21 (configuration not stated),1,49,79*,1,105,102
CC1CC(C)CN(C2CCN(Cc3cccnc3)CC2)C1 (configuration not stated),-8,1,63*,0,91,91
O=C1c2ccccc2C(=O)N1/N=C/c1ccc(Oc2ccc([N+](=O)[O-])cn2)cc1,-8,6,2,-1,86,91
CN1/C(=C/c2cc[n+](C)c3ccccc23)C=Cc2ccccc21,6,-6,91*,0,100,98
O=[N+]([O-])c1c(NCCCO)cc(SCc2ccco2)c2nonc12,4,7,-3,2,106,101
c1ccc2cc(CSCc3nc4ccccc4[nH]3)ccc2c1,1,-1,74*,0,102,99
Cc1ccc(C(c2c(C)nn(-c3ccccc3)c2N)c2c(C)nn(-c3ccccc3)c2N)cc1,-1,6,16,7,99,96
CN(C)CCNc1nc2sc3c(c2c(=O)n1CCc1ccccc1)CCCCC3,4,·,·,·,100,128
CCc1nnc(NC(=O)C2CCN(c3nc(C)cc(C)n3)CC2)s1,-15,4,5,2,66,75
CC(C)Cn1c(-c2csc(C(C)C)c2)n[nH]c1=S,-11,4,67*,3,95,79
O=c1cc2c(nn1Cc1ccc(Cl)cc1Cl)-c1ccccc1CC2,2,0,76*,0,98,100
CC1CCN(C(=O)c2ccc3c(c2NCCO)C(=O)c2ccccc2C3=O)CC1,0,2,71*,2,96,103
COc1ccc(Cl)cc1NC(=O)C1Cc2cc(S(=O)(=O)N3CCCC3)ccc2N1C(C)=O (configuration not stated),5,·,·,·,104,106
O=C(c1cccc(N2C(=O)C3CC=CCC3C2=O)c1)N1CCCCCC1 (configuration not stated),8,1,-16,0,98,99
CCCOc1ccc(-c2nc(OCC)c3ccccc3n2)cc1,2,3,60*,0,103,103
c1ccc(-n2ncc3c(N4CCN(CCOc5cccc6ccccc56)CC4)ncnc32)cc1,3,44,21,4,102,112
Cc1ccc(NC(=S)NCc2ccc3[nH]c4c(c3c2)CCCC4)cc1,13,-2,73*,0,114,109
Cc1ccn2cc(C34CC5CC(CC(C5)C3)C4)nc2c1,-4,1,22,0,99,102
COc1ccc(Cn2c(-c3ccc(C)cc3)c[n+]3ccccc23)cc1,29,12,60*,1,102,123
Cc1ccc(C2=CC(C)(c3ccc(C)cc3)Nc3nc(C(F)(F)F)nn32)cc1 (configuration not stated),7,3,71*,0,102,100
Cc1cccc(NS(=O)(=O)c2ccc3c(c2)Cc2cc(S(=O)(=O)Nc4cccc(C)c4C)ccc2-3)c1C,0,-2,-1,0,88,-3.0*
SMILES,MEKK2 mut-MEK5,ABCG2 block,WT yeast gro inh,ABCB1 block,MEKK3 PB1 HTS,MEKK2 WT-MEK5
COc1ccc(CCNC(=O)c2n[nH]c3ccccc23)cc1,-5,14,2,1,100,95
O=c1oc2cc(O)ccc2cc1-c1nc2c(s1)CCc1ccccc1-2,-7,+,98*,138*,91,82
O=C(NC(=S)NNC(=O)c1cccs1)c1ccccc1,9,·,·,·,102,106
COc1ccc(-c2cnc(N)n2C)cc1,-36,1,-17,0,98,-8.0*
COc1ccc2c(C)nc(Nc3nc(C)c(C)c(=O)[nH]3)nc2c1,-3,53,62*,2,95,98
CC(=O)Oc1ccc(-c2ccc(C(=O)NCCc3ccc(S(N)(=O)=O)cc3)cc2)cc1,3,·,·,·,98,95
Cn1c2ccccc2c2nnc(SCC(=O)Nc3cccc(O)c3)nc21,-8,·,·,·,91,94
O=C(CCN1CCN(c2ccccc2F)CC1)Nc1cccc(F)c1,6,·,·,·,111,113
OCCC1CN(Cc2ccccc2-c2ccco2)CCN1C1CCCC1 (configuration not stated),9,16,12,2,90,114
COc1cc(OC)c2c(c1)C(=O)c1cc(OC)cc(OC)c1C2=O,9,0,87*,0,102,98
COc1nc(Oc2ccc(=O)[nH]n2)nc(N2CCOCC2)n1,5,2,4,0,102,98
Cc1c(C(=O)c2ccc(Cl)c(Cl)c2)cnc2cc3c(cc12)OCO3,-2,0,61*,1,87,95
CC(C)c1onc(C(=O)N2CCN(Cc3ccccc3)CC2)c1[N+](=O)[O-],2,0,-11,0,68,75
Cc1coc(C)c1C(=O)CC1(O)C(=O)Nc2cc(Cl)cc(Cl)c21 (configuration not stated),5,2,67*,1,100,100
CCc1ccc(NC(=O)Cc2cn(C)c3ccccc23)cc1,0,37,-33,1,104,106
COc1cc(/C=N/NC(=O)CC2(C)OCCCO2)ccc1OCc1ccc(Cl)cc1Cl,-2,0,23,0,97,100
CN(C)CC(C(=O)c1ccccc1)c1ccccc1 (configuration not stated),-3,-1,77*,-2,95,99
COc1ccc(NS(=O)(=O)c2cc(C(=O)O)ccc2C)cc1,-12,0,59*,0,85,91
CC(C)(C)NC(=O)C(c1ccncc1)N(C(=O)C1CSC(=O)C1)c1ccccc1 (configuration not stated),0,1,-1,0,92,97
COc1ccccc1-c1cc2nc(C)cc(C)n2n1,-20,·,·,·,90,86
O=C(NC(=S)N1CCN(c2c(Cl)cccc2[N+](=O)[O-])CC1)c1cccs1,3,-1,78*,0,109,107
CCN(CC)CCN(C(=O)/C=C/c1cccs1)c1nc2ccc(C)cc2s1,17,·,·,·,105,160*
CCOC(=O)Cn1c(=N)n(CCOc2ccc(OC)cc2)c2ccccc21,8,2,5,1,106,114
COc1ccc2ccc3c(c2c1)N=CC1(O3)N(C)c2ccccc2C1(C)C (configuration not stated),3,-1,78*,0,108,101
